Experimental data taken from paper PMC9924077 (Cell stem cell, 2022).

Legend:
[1] = risk of TdP arrhythmia at clinical exposures; cited from earlier work
hiPSC-CMs = type: cell-based, human; settings: for apparent risk in this study compared with actual clinical practice: hiPSC-CMs, Torsadogenic safety margin
[2] = system: hiPSC-derived cardiomyocytes; settings: tested at concentrations exceeding 100 times the free Cmax; cited from earlier work
DCM and HCM hiPSC-CMs = type: cell-based, human; settings: for asystole safety margin versus isogenic control: DCM RBM20 p.R634Q and PLN p.R14del, HCM MYBPC3 p.R943X and TPM1 p.K37E versus isogenic control hiPSC-CMs; for Torsadogenic safety margin in DCM and HCM hiPSC-CMs versus isogenic control: DCM and HCM lines versus HD.15S1 isogenic control
Method in brief: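 Cells were HCM (TPM1, MYBPC3) and DCM (TNNT2, RBM20, PLN) hiPSC-CMs made by Cas9/ssODN knock-in and Sanger-verified, plus isogenic control. They were plated at 25,000/well for ≥4 days, dye-loaded with VF2.1.Cl/Hoechst for 50 min at 37°C, exposed to drug for 15 min at 37°C, and imaged at 33 Hz for 10 s. Design: 8 doses, 3 differentiation batches × 3 technical repeats. CNN arrhythmic/asystolic probability was fitted by binomial glm against log dose, with EC50 and 95% CI.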

[3] = healthy donor hiPSC-CMs, 8 concentrations

| SMILES | CiPA TdP risk classification [1] | apparent risk in this study compared with actual clinical practice (hiPSC-CMs) | asystole safety margin versus isogenic control (DCM and HCM hiPSC-CMs) | also measured |
| --- | --- | --- | --- | --- |
| CC(C)COCC(CN(Cc1ccccc1)c1ccccc1)N1CCCC1 (stereo not drawn) [bepridil, Bepridil] | high-risk | appeared less |  | response in hiPSC-derived cardiomyocytes in previous studies [2]: non-arrhythmic responses |
| CN(CCOc1ccc(NS(C)(=O)=O)cc1)CCc1ccc(NS(C)(=O)=O)cc1 [dofetilide, Dofetilide] |  |  | heightened propensity to cause asystole |  |
| O=C(CCCN1CC=C(n2c(=O)[nH]c3ccccc32)CC1)c1ccc(F)cc1 [droperidol, Droperidol] | intermediate risk | riskier | heightened propensity to cause asystole | Torsadogenic safety margin in DCM and HCM hiPSC-CMs versus isogenic control (DCM and HCM hiPSC-CMs): trended towards increased risk |
| CCCCCCCN(CC)CCCC(O)c1ccc(NS(C)(=O)=O)cc1 (stereo not drawn) [ibutilide, Ibutilide] | high |  | heightened propensity to cause asystole | arrhythmia probability (CNN) versus dose (hiPSC-CMs; [3]): continuous, dose-dependent increase in arrhythmia probability; Torsadogenic safety margin in DCM and HCM hiPSC-CMs versus isogenic control (DCM and HCM hiPSC-CMs): trended towards increased risk |
| Cc1cccc(C)c1OCC(C)N (stereo not drawn) [mexiletine, Mexiletine] | low-no risk | riskier |  |  |
| COC(=O)C1=C(C)NC(C)=C(C(=O)OC)C1c1ccccc1[N+](=O)[O-] [nifedipine, Nifedipine] |  |  |  | asystole (probability of asystole class, CNN) versus dose (hiPSC-CMs; [3]): dose-dependent induction of asystole |
| Cc1nccn1CC1CCc2c(c3ccccc3n2C)C1=O (stereo not drawn) [ondansetron, Ondansetron] | intermediate |  |  |  |
| COc1ccccc1OCC(O)CN1CCN(CC(=O)Nc2c(C)cccc2C)CC1 (stereo not drawn) [ranolazine, Ranolazine] | low-no risk | riskier |  |  |
